The source of these data is ChEMBL document CHEMBL4387761, “Design, synthesis and biological evaluation of novel 2,3-indolinedione derivatives against mantle cell lymphoma” (Bioorg Med Chem, 2019).

The subject of test [1] is Rec1. In words: Induction of apoptosis in human Rec1 cells assessed as early apoptotic cells at 0.5 uM after 24 hrs by Annexin V-FITC/propidium iodide staining based flow cytometric analysis (reference value: 7.66%). Type of test: functional. In general terms: In flow cytometry, cells or beads pass a laser one at a time.
Test [2] relates to Rec1. In words: Induction of apoptosis in human Rec1 cells assessed as late apoptotic cells at 0.5 uM after 24 hrs by Annexin V-FITC/propidium iodide staining based flow cytometric analysis (reference value: 6.32%). Type of test: functional.
Test [3] relates to Rec1. The experiment in a line: Induction of apoptosis in human Rec1 cells assessed as late apoptotic cells at 1 uM after 24 hrs by Annexin V-FITC/propidium iodide staining based flow cytometric analysis (reference value: 6.32%). Type of test: functional.
Test [4] has as its system Rec1. In words: Induction of apoptosis in human Rec1 cells assessed as necrotic cells at 2.5 uM after 24 hrs by Annexin V-FITC/propidium iodide staining based flow cytometric analysis (reference value: 0.62%). Type of test: functional.
Test [5] concerns Rec1. The experiment in a line: Induction of apoptosis in human Rec1 cells assessed as viable cells at 2.5 uM after 24 hrs by Annexin V-FITC/propidium iodide staining based flow cytometric analysis (reference value: 85.54%). In kind it is functional. Conditions: Rec1, 24 h, read-out: Activity.
For test [6], the system named is Z-138. In words: Induction of apoptosis in human Z138 cells assessed as early apoptotic cells at 1 uM after 24 hrs by Annexin V-FITC/propidium iodide staining based flow cytometric analysis (reference value: 7.6%). Type of test: functional.
In test [7] the test system is Z-138. In words: Induction of apoptosis in human Z138 cells assessed as early apoptotic cells at 2.5 uM after 24 hrs by Annexin V-FITC/propidium iodide staining based flow cytometric analysis (reference value: 7.6%). In kind it is functional.
The subject of test [8] is Z-138. The experiment in a line: Induction of apoptosis in human Z138 cells assessed as late apoptotic cells at 1 uM after 24 hrs by Annexin V-FITC/propidium iodide staining based flow cytometric analysis (reference value: 4.62%). Type of test: functional.
Test [9] concerns Z-138. In words: Induction of apoptosis in human Z138 cells assessed as late apoptotic cells at 2.5 uM after 24 hrs by Annexin V-FITC/propidium iodide staining based flow cytometric analysis (reference value: 4.62%). Type of test: functional.
Test [10] has as its system Z-138. In words: Induction of apoptosis in human Z138 cells assessed as late apoptotic cells at 5 uM after 24 hrs by Annexin V-FITC/propidium iodide staining based flow cytometric analysis (reference value: 4.62%). Type of test: functional.
For test [11], the system named is Z-138. The experiment in a line: Induction of apoptosis in human Z138 cells assessed as necrotic cells at 1 uM after 24 hrs by Annexin V-FITC/propidium iodide staining based flow cytometric analysis (reference value: 0.61%). In kind it is functional.
Test [12] has as its system Z-138. In words: Induction of apoptosis in human Z138 cells assessed as necrotic cells at 2.5 uM after 24 hrs by Annexin V-FITC/propidium iodide staining based flow cytometric analysis (reference value: 0.61%). In kind it is functional.
Test [13] relates to Z-138. In words: Induction of apoptosis in human Z138 cells assessed as viable cells at 0.5 uM after 24 hrs by Annexin V-FITC/propidium iodide staining based flow cytometric analysis (reference value: 87%). In kind it is functional. Conditions: Z-138, 24 h, read-out: Activity.
Test [14] relates to Z-138. In words: Induction of apoptosis in human Z138 cells assessed as viable cells at 2.5 uM after 24 hrs by Annexin V-FITC/propidium iodide staining based flow cytometric analysis (reference value: 87%). Type of test: functional. Conditions: Z-138, 24 h, read-out: Activity.
In test [15] the test system is Rec1. In words: Cell cycle arrest in human Rec1 cells assessed as accumulation at S phase at 1 uM after 24 hrs by flow cytometric analysis (reference value: 46.42%). Type of test: functional. Summed up:
(§1)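 Rec-1 cells seeded at 200,000 cells/well and treated at 0.5 or 1 μM for 24 h. Cells harvested, washed twice in cold PBS and fixed overnight in cold 70% ethanol at 4 °C. Stained with PI and analysed by flow cytometry for phase distribution.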

Test [16] concerns Rec1. The experiment in a line: Cell cycle arrest in human Rec1 cells assessed as accumulation at S phase at 0.5 uM after 24 hrs by flow cytometric analysis (reference value: 46.42%). Type of test: functional. The essentials:
as §1

Test [17] concerns Rec1. In words: Cell cycle arrest in human Rec1 cells assessed as accumulation at G1 phase at 0.5 uM after 24 hrs by flow cytometric analysis (reference value: 37.28%). In kind it is functional. Summed up:
as §1

In test [18] the test system is Rec1. The experiment in a line: Cell cycle arrest in human Rec1 cells assessed as accumulation at super-G2 phase at 1 uM after 24 hrs by flow cytometric analysis (reference value: 0.72%). Type of test: functional. Summed up: as §1
In test [19] the test system is Rec1. The experiment in a line: Induction of apoptosis in human Rec1 cells after 24 hrs by Annexin V-FITC/propidium iodide staining based flow cytometric analysis. Type of test: functional, cell-based.
The subject of test [20] is Rec1. In words: Cell cycle arrest in human Rec1 cells assessed as accumulation at G2/G1 phase at 0.5 uM after 24 hrs by flow cytometric analysis (reference value: 1.96%). Type of test: functional. The essentials: as §1

For `O=C(CCl)Nc1ccc2c(c1)C(=O)C(=O)N2Cc1ccc(Cl)c(Cl)c1`, the Activity with Rec1 [1] stood at 10.4%; in the test on Rec1 [2], 40.5%; in the test on Rec1 [3], 43%; with Rec1 [4], 20.4%; in the test on Z-138 [6], 10.8%; in the test on Z-138 [7] it was 18.3%. Besides, the Activity in the test with Z-138 [8] is recorded as 40.3%; in the test on Z-138 [9], 77.4%; in the test on Z-138 [10], 59.1%; in the test on Z-138 [11], 2.1%; in the test on Z-138 [12], 2.37%; with Rec1 [15], 71.68%. The Activity is 36.58% with Rec1 [16]; 39.17% in the test on Rec1 [17]; 0.02% in the test with Rec1 [18]; “Dose-dependent effect” with Rec1 [19]; 1.96% with Rec1 [20]. The results for the viability at 2.5 µM in the test with Rec1 [5] and with Z-138 [14] were 7.42% and 1.93%, respectively. The viability at 0.5 µM with Z-138 [13] turned out to be 65.6%.
